Measurements as given in ChEMBL document CHEMBL3233004, “Analogue-based design, synthesis and biological evaluation of 3-substituted-(methylenehydrazono)indolin-2-ones as anticancer agents” (Eur J Med Chem, 2014).

Experiments:
[1] = system: MCF7; assay: Cytotoxicity against human MCF7 cells assessed as surviving fraction at 10 uM after 48 hrs by SRB assay relative to control; format: functional
Summary of the method: (§1)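 MCF-7 cells (ATCC) grown in DMEM with 10% heat-inactivated fetal calf serum. Seeded at 10⁴ cells/well and left 24 h to attach. Compounds dissolved in DMSO and diluted with saline, then given to the monolayer for 48 h at 37 °C under 5% CO₂. Cells fixed, stained 30 min with 0.4% SRB in 1% acetic acid, washed four times with 1% acetic acid, and bound dye recovered in Tris-EDTA. Colour read on an ELISA reader.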

[2] = system: MCF7; assay: Cytotoxicity against human MCF7 cells assessed as surviving fraction at 25 uM after 48 hrs by SRB assay relative to control; format: functional; summary of the method: as §1
[3] = system: MCF7; assay: Cytotoxicity against human MCF7 cells assessed as surviving fraction at 100 uM after 48 hrs by SRB assay relative to control; format: functional; summary of the method: as §1
[4] = system: MCF7; assay: Cytotoxicity against human MCF7 cells assessed as surviving fraction at 50 uM after 48 hrs by SRB assay relative to control; format: functional; summary of the method: as §1
[5] = system: MCF7; assay: Cytotoxicity against human MCF7 cells assessed as surviving fraction after 48 hrs by SRB assay; format: functional, cell-based; details: MCF7, 48 h; summary of the method: as §1

SMILES | Ratio [1] | Ratio [2] | Ratio [3] | Ratio [4] | IC50 [5] [µM]
O=C1Nc2ccc(Cl)cc2/C1=N/N=C/c1ccco1 | 0.384 | 0.274 | 0.231 | 0.259 | 7.75
Cc1ccc2c(c1)/C(=N/N=C/c1cccs1)C(=O)N2 | 0.227 | 0.132 | 0.137 | 0.099 | 6.75
O=C1Nc2ccc(Cl)cc2/C1=N/N=C/c1cccs1 | 0.619 | 0.31 | 0.194 | 0.204 | 15.3
O=C1Nc2ccc(F)cc2/C1=N/N=C/c1cccs1 | 0.616 | 0.505 | 0.308 | 0.331 | 25.8
O=C1Nc2ccccc2/C1=N/N=C/c1ccc[nH]1 | 0.465 | 0.328 | 0.357 | 0.395 | 6.25
Cc1ccc2c(c1)/C(=N/N=C/c1ccc[nH]1)C(=O)N2 | 0.473 | 0.351 | 0.206 | 0.221 | 9.25
O=C1Nc2ccc(Cl)cc2/C1=N/N=C/c1ccc[nH]1 | 0.51 | 0.392 | 0.259 | 0.238 | 11.8
O=C1Nc2ccc(F)cc2/C1=N/N=C/c1ccc[nH]1 | 0.671 | 0.274 | 0.528 | 0.456 | 10.8
O=C1Nc2ccccc2/C1=N/N=C/c1ccco1 | 0.637 | 0.306 | 0.333 | 0.158 | 15.8
Cc1ccc2c(c1)/C(=N/N=C/c1ccco1)C(=O)N2 | 0.436 | 0.213 | 0.102 | 0.195 | 8.75
O=C1Nc2ccc(F)cc2/C1=N/N=C/c1ccco1 | 0.667 | 0.429 | 0.257 | 0.335 | 20.3
O=C1Nc2ccccc2/C1=N/N=C/c1cccs1 | 0.352 | 0.602 | 0.546 | 0.522 | 8.25
COc1cccc2c1C(=O)c1c(O)c3c(c(O)c1C2=O)C[C@@](O)(C(=O)CO)C[C@@H]3O[C@H]1C[C@H](N)[C@H](O)[C@H](C)O1 [DOXORUBICIN] | 0.257 | 0.158 | 0.125 | 0.098 | 6.1
